Assay results: paper PMC3863817 (Scientific Reports, 2013)

How the values were obtained:
[1] = test system: KB cells; assay: Measurement of cellular ATP levels; assay type: cell-based, human; details: positive control, 1 μM for 4 h
Procedure, shortened: (§1)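 Cells plated at 2 × 10^5 per well and grown 1 day. They were exposed to 20 μM test compound for 4, 8, 16 or 24 h, or to rotenone (1 μM, 4 h) as positive control, at 37°C. KB cells were in folic acid-depleted RPMI-1640 and COS7 in DMEM, each with 10% FBS. Harvested cells were lysed in 1% TCA/4 mM EDTA for 20 min on ice, then Tris (pH 7.4). ATP was read with a bioluminescent kit on a chemiluminometer.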

[2] = test system: COS7 cells; assay: Measurement of cellular ATP levels; assay type: cell-based, African green monkey; details: positive control, 1 μM for 4 h
Procedure, shortened: as §1

SMILES: C=C(C)[C@H]1Cc2c(ccc3c2O[C@@H]2COc4cc(OC)c(OC)cc4[C@@H]2C3=O)O1 [rotenone]
- Cellular ATP level, in words [1]: induce a decrease in cellular ATP level
- Cellular ATP level, in words [2]: induce a decrease in cellular ATP level
